High-throughput results from PubChem BioAssay.
Rows were chosen to be rich in hits. Some 2.5% of all compounds tested hit in one or more screens of this group.
SENP6 block: inhibitors of human SENP6 protease. Q9GZR1. Recombinant SENP6 catalytic domain, aminoluciferin luminescence. inhibition, % at 10 µM. 330,000 tested, 1.8% active;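 active means inhibition above about 50% at the single tested dose, limit read from the data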
SENP1 inh: inhibitors of human SENP1 SUMO protease catalytic domain; Q9P0U3; recombinant SENP1 catalytic domain, CyPet-SUMO1-YPet FRET cleavage; inhibition, % at 10 µM; 360,000 tested, 0.21% active; AID 624204;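 active means inhibition at least 30% at 10 µM, raw YFP signal under a set limit, fluorescence ratio 0.5 to 1.5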
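Assay system – human recombinant His6-tagged SENP1 catalytic domain enzyme · Input – SENP1 enzyme, 20 pM final · Buffer or medium – Tris pH 8 buffer plus EDTA, NaCl, BME, BSA, NP40, catalase · Schedule – 50 min reaction at room temperature · Technique – FRET read of cyan and yellow fluorescence · Control set – no-enzyme wells low, DMSO-plus-enzyme wells high control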
SENP8 block-1: SENP8 protease inhibition; Q96LD8; purified SENP8, Z-RLRGG-aminoluciferin cleavage, luminescence; inhibition, % at 10 µM; 330,000 tested, 1.2% active; in the data active means inhibition above about 50%
SENP7 block: SENP7 protease inhibition. Q9BQF6. recombinant SENP7, Z-RLRGG-aminoluciferin luminescence, 40 min. inhibition, % at 5 µM. 330,000 tested, 1.5% active;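 active means inhibition above about 50% at the single test dose, limit read from the data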
Target sequence (Q9BQF6 706-1050 limits assumed): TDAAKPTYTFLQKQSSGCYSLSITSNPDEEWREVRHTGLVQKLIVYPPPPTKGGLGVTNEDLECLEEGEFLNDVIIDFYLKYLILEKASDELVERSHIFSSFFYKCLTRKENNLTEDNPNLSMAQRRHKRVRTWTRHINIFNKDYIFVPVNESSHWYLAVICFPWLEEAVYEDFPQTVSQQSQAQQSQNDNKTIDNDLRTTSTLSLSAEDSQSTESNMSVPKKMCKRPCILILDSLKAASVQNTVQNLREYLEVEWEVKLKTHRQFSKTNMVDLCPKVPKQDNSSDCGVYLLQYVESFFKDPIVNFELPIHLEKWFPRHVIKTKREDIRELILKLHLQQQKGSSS
SENP8 block-2: inhibitors of human SENP8 protease; inhibition, % at 20 µM; AID 602440; Q96LD8; recombinant SENP8, Nedd8 substrate fluorescence; 360,000 tested, 0.64% active; in the data active means inhibition mostly above about 40%, no sharp cut-off; inactive means mostly below about 27%
Large screens that a line does not name were inactive.

Cc1nn(-c2ccccc2)c(Cl)c1/C=N/Nc1nc2ccccc2[nH]1	SENP6 block 52, SENP7 block 85
Cc1cccc(C(=O)NC(=S)Nc2c(C)n(C)n(-c3ccccc3)c2=O)c1	none (no result: SENP6 block, SENP8 block-1, SENP7 block)
CSc1cccc(NC(=O)c2ccccn2)c1	SENP6 block 55.0, SENP7 block 52.1 (no result: SENP1 inh, SENP8 block-2)
Cc1ccccc1NC1=C/C(=N\S(=O)(=O)c2cccs2)c2ccccc2C1=O	SENP6 block 86.3, SENP8 block-1 89.7, SENP7 block 88.6, SENP8 block-2 98.7
O=C(Nc1cccc(F)c1)N1CCCCCC1	none
C/C(=N/Nc1nc(-c2ccccc2F)nc2ccccc12)c1ccccc1O	SENP1 inh 73.9
O=c1oc(-c2ccc([N+](=O)[O-])cc2)nc2ccc(O)cc12	SENP6 block 95, SENP8 block-1 95, SENP7 block 100
CCCCOc1ccc(OCCCC)c2c1NC1(N2)C(=O)N(C(C)=O)c2ccccc21	SENP1 inh 45
Oc1cccc2ccc(/C=C/c3cccs3)nc12	SENP6 block 96.3, SENP8 block-1 88.4, SENP7 block 94.5
COc1cc(Br)cc(/C=C/c2ccc3cccc(O)c3n2)c1O	SENP1 inh 67.1
CC1(C(=O)NS(=O)(=O)c2ccc(Cl)cc2)CCN1C(=O)CC1CC1 (centres undefined)	none (no result: SENP6 block, SENP8 block-1, SENP7 block)
C=CCN1C(=O)/C(=C/C=C2/N(CC)c3ccc(S(=O)(=O)N(C)C)cc3N2CC)SC1=S	none
CCOc1ccc(NC(=O)c2nn(C)cc2Br)cc1	none
O=c1c2ccccc2c(C=Nc2cccc(S(=O)(=O)NC3=NCCCCC3)c2)c(O)n1Cc1ccccc1	SENP6 block 52.8
CCOC(=O)C1CCCN(C2=C(NS(=O)(=O)c3ccc(Br)cc3)C(=O)c3ccccc3C2=O)C1 (centres undefined)	SENP8 block-2 57.6
C[C@H](NC(=O)OC(C)(C)C)C(=O)N/N=C/c1cccc2nccnc12	none
Cc1cc(Br)ccc1NC(=O)c1ccccc1-c1ccccc1	none
CC(=O)NC12CC3CC(C1)CC(C(=O)OCC(=O)NC(=O)c1cccn1C)(C3)C2	none
Nc1n[nH]c(-c2ccccc2)n1	none
CCOC(=O)/C=C(\C)Sc1cc(O)c2ccccc2c1O	SENP8 block-2 48.5 (no result: SENP6 block, SENP8 block-1, SENP7 block)
Cc1cc(/C=C2\SC(=S)N(C)C2=O)c(C)n1-c1ccccc1O	SENP6 block 87.4, SENP8 block-1 69.8, SENP7 block 76.6
CCOc1ccc(CN(C)C(=O)c2ccc(S(=O)(=O)N(C)c3ccccc3OC)cc2)cc1	none
COc1ccc2c3c(n(C(=O)OC(C)(C)C)c2c1)C1CC=C(COC(C)=O)CN1CC3 (centres undefined)	none (no result: SENP6 block, SENP8 block-1, SENP7 block)
C[C@]12C=CC(=O)C=C1CC[C@@H]1C2=CC[C@]2(C)[C@@H](C(=O)CN3CCN(c4cc(N5CCCC5)nc(N5CCCC5)n4)CC3)CC[C@@H]12	SENP6 block 63.9, SENP8 block-1 75.8
[O-]/[N+](=C\C=C\c1ccccc1)c1ccccc1	SENP6 block 73.0, SENP8 block-1 57.5
COc1cc(C(=O)N/N=C/c2ccc(OC(=O)c3cccc(C)c3)cc2)ccc1O	none
Oc1ccccc1C=NN=C1c2ccccc2-c2ccccc21	none (no result: SENP6 block, SENP8 block-1, SENP7 block)
Oc1cc2c(cc1O)C1c3ccc(O)c(O)c3OCC1(O)C2 (centres undefined)	SENP8 block-2 69
CS(=O)c1ccccc1-c1nc(-c2ccc(Cl)cc2)no1 (centres undefined)	none
O=C(O)CC(C(=O)O)N1C(=O)/C(=C/C=C/c2ccco2)SC1=S (centres undefined)	SENP1 inh 41.5
CCc1ccc(/C=C/C(=O)C2C(=O)c3ccccc3C2=O)cc1	SENP8 block-2 50
COc1cc2c(C#N)c(N3CCOCC3)nc(N)c2c(N)n1	none
COC(=O)c1ccc(NC(=O)CS(=O)(=O)c2ccccc2)cc1	none
CC(=O)c1ccc(N/C=C\C(=O)c2ccc(C)cc2)cc1	none
O=C(Nc1ccccc1)c1cn2ccccc2n1	SENP6 block 90.2, SENP8 block-1 81.9, SENP7 block 90.6
COc1ccc(CNCc2c(F)cccc2F)cc1OC	none
O=C(N=C1c2ccccc2CN1c1ccc(F)c(Cl)c1)c1cccnc1Cl	SENP6 block 66, SENP8 block-1 62, SENP7 block 61 (no result: SENP1 inh, SENP8 block-2)
O=C(Nc1nc2ccccc2s1)C1=NN(c2ccccc2)C(=O)CC1	none
